Among the data in ChEMBL document CHEMBL5696442, “Discovery of type II inhibitors of TGFβ-activated kinase 1 (TAK1) and mitogen-activated protein kinase kinase kinase kinase 2 (MAP4K2)” (J Med Chem, 2015) are inhibition and residual activity values, retold here.

The target in test [1] is Serine/threonine-protein kinase MARK2 (Homo sapiens) (UniProt Q7KZI7). Kind of test: Inhibition of MARK2 Lys2 labeling site harbouring DLKAENLLLDADMNIK in human Huh-7 cell lysate at 1 uM by KiNativ Profiling analysis relative to control. In kind it is subcellular.
Chain of Serine/threonine-protein kinase MARK2 (Homo sapiens) (Q7KZI7 whole entry, the tested form may be a part): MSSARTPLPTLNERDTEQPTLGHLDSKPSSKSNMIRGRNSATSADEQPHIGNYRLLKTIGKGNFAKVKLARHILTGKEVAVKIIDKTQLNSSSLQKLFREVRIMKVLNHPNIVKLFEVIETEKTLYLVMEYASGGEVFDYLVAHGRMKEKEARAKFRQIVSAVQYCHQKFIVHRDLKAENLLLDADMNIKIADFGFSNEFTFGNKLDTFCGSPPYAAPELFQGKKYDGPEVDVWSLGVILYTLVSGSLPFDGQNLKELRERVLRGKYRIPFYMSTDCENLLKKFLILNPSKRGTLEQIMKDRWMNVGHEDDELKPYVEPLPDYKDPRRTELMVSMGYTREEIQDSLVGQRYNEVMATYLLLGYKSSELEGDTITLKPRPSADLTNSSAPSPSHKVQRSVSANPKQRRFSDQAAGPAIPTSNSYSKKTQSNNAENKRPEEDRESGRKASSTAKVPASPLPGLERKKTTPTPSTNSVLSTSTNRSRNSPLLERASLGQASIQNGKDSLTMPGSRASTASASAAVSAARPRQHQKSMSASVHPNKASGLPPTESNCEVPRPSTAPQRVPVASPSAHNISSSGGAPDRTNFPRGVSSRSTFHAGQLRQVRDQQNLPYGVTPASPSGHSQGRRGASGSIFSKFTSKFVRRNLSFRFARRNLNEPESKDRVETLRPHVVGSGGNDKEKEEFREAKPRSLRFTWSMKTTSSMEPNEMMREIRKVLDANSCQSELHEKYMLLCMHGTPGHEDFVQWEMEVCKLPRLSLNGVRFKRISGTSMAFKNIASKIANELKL
The target of test [2] is Ribosomal protein S6 kinase alpha-4 (Homo sapiens) (UniProt O75676). The test is described as follows: Inhibition of MSK2 domain1 ATP Loop labeling site in human Huh-7 cells at 1 uM by KiNativ Profiling analysis relative to control. It is filed as cell-based.
In test [3] the target is Serine/threonine-protein kinase MARK1 (Homo sapiens) (UniProt Q9P0L2). The test is described as follows: Inhibition of MARK1 Lys2 labeling site in human A-375 cells at 5 uM by KiNativ Profiling analysis relative to control. In kind it is cell-based.
Chain of Serine/threonine-protein kinase MARK1 (Homo sapiens) (Q9P0L2 whole entry, looked up): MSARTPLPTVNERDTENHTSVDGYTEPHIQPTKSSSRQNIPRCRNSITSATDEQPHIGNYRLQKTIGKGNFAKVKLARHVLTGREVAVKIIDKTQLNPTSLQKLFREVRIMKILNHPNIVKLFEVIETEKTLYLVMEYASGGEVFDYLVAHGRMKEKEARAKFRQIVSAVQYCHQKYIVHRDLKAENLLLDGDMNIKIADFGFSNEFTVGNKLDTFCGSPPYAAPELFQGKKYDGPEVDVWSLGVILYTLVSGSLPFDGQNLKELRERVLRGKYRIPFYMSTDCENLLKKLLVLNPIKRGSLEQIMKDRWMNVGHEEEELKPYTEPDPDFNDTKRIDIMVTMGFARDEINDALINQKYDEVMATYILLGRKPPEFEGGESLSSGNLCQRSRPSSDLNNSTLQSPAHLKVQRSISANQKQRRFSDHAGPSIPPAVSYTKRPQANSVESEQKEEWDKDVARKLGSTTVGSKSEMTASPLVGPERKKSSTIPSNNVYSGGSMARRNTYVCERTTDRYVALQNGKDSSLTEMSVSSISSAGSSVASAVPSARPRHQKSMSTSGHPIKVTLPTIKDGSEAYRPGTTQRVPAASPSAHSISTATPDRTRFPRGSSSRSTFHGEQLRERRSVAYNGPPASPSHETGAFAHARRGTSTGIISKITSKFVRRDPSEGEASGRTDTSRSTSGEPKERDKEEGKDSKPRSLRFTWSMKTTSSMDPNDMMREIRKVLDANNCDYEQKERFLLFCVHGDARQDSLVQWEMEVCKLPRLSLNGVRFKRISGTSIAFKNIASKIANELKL
Test [4] addresses Receptor tyrosine-protein kinase erbB-3 (Homo sapiens) (UniProt P21860). Kind of test: Inhibition of HER3/ErbB3 Lys1 labeling site in human A-375 cells at 5 uM by KiNativ Profiling analysis relative to control. In kind it is cell-based.
For test [5], the target named is Tyrosine-protein kinase JAK1 (Homo sapiens) (UniProt P23458). Kind of test: Inhibition of JAK1 in human A-375 cells at 0.05 uM by KiNativ Profiling analysis relative to control. In kind it is cell-based.
Chain of Tyrosine-protein kinase JAK1 (Homo sapiens) (P23458 whole entry): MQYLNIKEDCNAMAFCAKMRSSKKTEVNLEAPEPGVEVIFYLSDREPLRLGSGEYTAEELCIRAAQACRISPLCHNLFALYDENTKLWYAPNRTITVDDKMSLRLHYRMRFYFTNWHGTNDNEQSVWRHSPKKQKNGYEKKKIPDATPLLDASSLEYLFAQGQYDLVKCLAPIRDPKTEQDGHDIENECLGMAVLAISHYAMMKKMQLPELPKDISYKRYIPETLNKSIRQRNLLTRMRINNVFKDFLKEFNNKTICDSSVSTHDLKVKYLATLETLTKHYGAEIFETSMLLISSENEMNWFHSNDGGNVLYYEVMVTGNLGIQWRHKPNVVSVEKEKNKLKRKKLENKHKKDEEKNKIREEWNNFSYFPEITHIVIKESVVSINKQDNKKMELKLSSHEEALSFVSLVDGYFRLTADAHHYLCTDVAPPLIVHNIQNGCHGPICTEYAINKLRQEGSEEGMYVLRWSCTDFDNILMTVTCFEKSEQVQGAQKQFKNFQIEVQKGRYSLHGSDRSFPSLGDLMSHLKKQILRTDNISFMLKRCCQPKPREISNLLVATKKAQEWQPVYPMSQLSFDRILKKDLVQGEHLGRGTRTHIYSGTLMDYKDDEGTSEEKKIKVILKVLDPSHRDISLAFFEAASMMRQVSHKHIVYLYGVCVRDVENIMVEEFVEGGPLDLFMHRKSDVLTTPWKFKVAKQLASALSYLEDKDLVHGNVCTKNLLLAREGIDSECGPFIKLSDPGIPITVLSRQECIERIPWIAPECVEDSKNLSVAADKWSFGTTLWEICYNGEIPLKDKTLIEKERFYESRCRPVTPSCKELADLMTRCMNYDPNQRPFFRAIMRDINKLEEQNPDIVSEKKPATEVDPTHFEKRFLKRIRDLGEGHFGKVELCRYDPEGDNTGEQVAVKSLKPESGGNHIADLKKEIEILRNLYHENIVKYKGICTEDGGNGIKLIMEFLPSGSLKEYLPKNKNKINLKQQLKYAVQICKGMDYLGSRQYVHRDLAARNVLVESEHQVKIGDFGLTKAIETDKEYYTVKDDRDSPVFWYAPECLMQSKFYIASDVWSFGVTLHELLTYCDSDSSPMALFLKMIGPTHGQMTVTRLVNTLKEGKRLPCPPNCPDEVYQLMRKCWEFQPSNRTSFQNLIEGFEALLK
The target of test [6] is Dual specificity tyrosine-phosphorylation-regulated kinase 1A (Homo sapiens) (UniProt Q13627). Kind of test: Inhibition of DYRK1A (unknown origin) at 1 uM by Ambit Kinomescan binding assay relative to control; values are per cent of control.
Test [7] has as its target T1, Phosphatidylinositol 5-phosphate 4-kinase type-2 gamma (Homo sapiens) (UniProt Q8TBX8).
T1 sequence (whole entry): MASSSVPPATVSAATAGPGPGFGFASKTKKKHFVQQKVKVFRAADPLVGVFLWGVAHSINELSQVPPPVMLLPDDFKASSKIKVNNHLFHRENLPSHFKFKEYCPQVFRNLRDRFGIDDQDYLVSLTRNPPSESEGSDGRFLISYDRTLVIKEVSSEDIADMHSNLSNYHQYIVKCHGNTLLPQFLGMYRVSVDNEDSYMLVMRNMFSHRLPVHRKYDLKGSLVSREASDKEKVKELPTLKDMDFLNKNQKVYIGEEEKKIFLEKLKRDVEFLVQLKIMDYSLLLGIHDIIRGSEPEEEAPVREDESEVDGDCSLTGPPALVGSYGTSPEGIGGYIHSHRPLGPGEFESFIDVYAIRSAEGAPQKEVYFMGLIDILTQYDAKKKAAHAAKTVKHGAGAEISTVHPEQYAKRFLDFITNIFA
The test is described as follows: Inhibition of PIP4K2C ATP labeling site harbouring VKELPTLK in human A-375 cells at 0.05 uM by KiNativ Profiling analysis relative to control. In kind it is cell-based.

Test [8] concerns the target T2, Dual specificity mitogen-activated protein kinase kinase 7 (Homo sapiens) (UniProt O14733).
T2 sequence (whole entry): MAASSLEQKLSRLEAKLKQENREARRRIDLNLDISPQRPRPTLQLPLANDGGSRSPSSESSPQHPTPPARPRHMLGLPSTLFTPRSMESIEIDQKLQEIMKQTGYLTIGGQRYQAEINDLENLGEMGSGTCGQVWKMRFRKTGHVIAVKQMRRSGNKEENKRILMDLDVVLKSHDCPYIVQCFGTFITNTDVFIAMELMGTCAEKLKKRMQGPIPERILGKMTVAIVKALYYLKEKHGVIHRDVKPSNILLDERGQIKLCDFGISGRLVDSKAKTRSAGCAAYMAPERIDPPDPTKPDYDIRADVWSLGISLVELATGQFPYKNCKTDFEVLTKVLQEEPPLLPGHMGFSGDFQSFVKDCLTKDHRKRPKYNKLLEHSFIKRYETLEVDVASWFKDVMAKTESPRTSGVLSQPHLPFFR
Kind of test: Inhibition of MKK7 (unknown origin) at 1 uM by Ambit Kinomescan binding assay relative to control.

Test [9] has as its target Cyclin-dependent kinase 7 (Homo sapiens) (UniProt P50613). The test is described as follows: Inhibition of CDK7 Lys2 labeling site in human A-375 cells at 5 uM by KiNativ Profiling analysis relative to control. It is filed as cell-based.
Test [10] addresses 5'-AMP-activated protein kinase catalytic subunit alpha-2 (Homo sapiens) (UniProt P54646). Kind of test: Inhibition of AMPKa2 Lys1 labeling site in human A-375 cells at 0.5 uM by KiNativ Profiling analysis relative to control. In kind it is cell-based. A digest of the protocol: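 Live A375 melanoma cells were treated with compound at 5 or 0.5 μM, then lysed. The lysates were labeled with a lysine-reactive ATP or ADP-biotin probe. Kinase protection from probe labeling was measured by KiNativ.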

The target of test [11] is Ribosomal protein S6 kinase alpha-6 (Homo sapiens) (UniProt Q9UK32). The test is described as follows: Inhibition of C-terminal RSK4 kinase domain 2 (unknown origin) at 1 uM by Ambit Kinomescan binding assay relative to control.
Test [12] has as its target Serine/threonine-protein kinase pim-3 (Homo sapiens) (UniProt Q86V86). The test is described as follows: Inhibition of PIM3 (unknown origin) at 1 uM by Ambit Kinomescan binding assay relative to control; values are per cent of control.
Test [13] deals with TRAF2 and NCK-interacting protein kinase (Homo sapiens) (UniProt Q9UKE5). Kind of test: Inhibition of TNIK K1 labeling site in human Huh-7 cells at 1 uM by KiNativ Profiling analysis relative to control. It is filed as cell-based.
Test [14] has as its target Casein kinase I isoform delta (Homo sapiens) (UniProt P48730). The test is described as follows: Inhibition of CK1delta Lys2 labeling site in human A-375 cells at 0.5 uM by KiNativ Profiling analysis relative to control. In kind it is cell-based.
In test [15] the target is Rho-associated protein kinase 1 (Homo sapiens) (UniProt Q13464). Kind of test: Inhibition of ROCK1 in human Huh-7 cells at 1 uM by KiNativ Profiling analysis relative to control. In kind it is cell-based.
Chain of Rho-associated protein kinase 1 (Homo sapiens) (Q13464 2-1354 limits assumed): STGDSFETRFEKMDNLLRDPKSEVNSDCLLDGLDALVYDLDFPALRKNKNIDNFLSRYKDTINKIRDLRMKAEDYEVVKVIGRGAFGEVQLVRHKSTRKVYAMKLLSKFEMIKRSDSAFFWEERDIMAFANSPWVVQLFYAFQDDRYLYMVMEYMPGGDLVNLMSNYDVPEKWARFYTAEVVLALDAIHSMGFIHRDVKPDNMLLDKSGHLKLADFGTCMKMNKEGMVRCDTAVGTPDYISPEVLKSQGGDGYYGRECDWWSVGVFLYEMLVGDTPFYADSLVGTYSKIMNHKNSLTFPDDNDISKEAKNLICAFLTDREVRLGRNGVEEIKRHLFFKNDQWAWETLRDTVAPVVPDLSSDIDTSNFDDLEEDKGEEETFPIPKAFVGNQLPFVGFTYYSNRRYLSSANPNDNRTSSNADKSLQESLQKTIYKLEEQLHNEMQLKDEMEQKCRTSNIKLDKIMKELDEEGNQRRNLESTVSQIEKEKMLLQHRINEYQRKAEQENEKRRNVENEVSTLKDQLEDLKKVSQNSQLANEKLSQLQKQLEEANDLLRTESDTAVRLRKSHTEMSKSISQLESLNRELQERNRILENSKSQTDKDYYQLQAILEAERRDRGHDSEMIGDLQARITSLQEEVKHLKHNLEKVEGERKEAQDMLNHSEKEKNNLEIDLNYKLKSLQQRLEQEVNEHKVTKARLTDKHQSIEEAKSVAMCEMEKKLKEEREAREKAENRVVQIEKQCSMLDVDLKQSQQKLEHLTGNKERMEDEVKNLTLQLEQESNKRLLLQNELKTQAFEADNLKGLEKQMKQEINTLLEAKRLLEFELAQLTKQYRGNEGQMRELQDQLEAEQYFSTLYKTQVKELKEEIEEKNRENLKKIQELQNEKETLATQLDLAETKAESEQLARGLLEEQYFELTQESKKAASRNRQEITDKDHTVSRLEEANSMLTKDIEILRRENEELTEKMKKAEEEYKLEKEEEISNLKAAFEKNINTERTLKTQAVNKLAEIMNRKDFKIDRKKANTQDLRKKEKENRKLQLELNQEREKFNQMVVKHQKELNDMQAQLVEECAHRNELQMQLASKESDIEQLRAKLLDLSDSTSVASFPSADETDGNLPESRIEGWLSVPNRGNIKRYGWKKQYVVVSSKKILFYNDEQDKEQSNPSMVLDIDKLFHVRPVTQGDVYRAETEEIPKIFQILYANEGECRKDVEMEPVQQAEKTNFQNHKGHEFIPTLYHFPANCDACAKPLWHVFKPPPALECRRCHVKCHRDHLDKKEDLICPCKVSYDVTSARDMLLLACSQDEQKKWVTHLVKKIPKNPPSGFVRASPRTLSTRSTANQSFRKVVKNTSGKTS

Molecules are shown by their SMILES.

Chain of 5'-AMP-activated protein kinase catalytic subunit alpha-2 (Homo sapiens) (P54646 whole entry, looked up): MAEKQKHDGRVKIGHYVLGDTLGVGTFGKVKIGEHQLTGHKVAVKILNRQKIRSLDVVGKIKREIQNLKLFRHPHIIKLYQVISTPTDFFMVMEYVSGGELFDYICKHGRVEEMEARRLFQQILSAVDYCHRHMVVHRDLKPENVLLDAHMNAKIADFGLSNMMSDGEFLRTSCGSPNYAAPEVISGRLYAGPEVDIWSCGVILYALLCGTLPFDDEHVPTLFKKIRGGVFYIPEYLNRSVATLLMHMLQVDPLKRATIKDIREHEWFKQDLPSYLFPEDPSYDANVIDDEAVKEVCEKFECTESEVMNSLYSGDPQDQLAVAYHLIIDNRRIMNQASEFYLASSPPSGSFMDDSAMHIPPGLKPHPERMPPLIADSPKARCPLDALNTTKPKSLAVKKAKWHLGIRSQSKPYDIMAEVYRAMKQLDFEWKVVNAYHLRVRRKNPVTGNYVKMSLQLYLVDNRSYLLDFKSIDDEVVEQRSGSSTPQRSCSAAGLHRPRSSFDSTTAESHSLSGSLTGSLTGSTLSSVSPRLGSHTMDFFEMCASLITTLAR
Chain of Cyclin-dependent kinase 7 (Homo sapiens) (P50613 whole entry): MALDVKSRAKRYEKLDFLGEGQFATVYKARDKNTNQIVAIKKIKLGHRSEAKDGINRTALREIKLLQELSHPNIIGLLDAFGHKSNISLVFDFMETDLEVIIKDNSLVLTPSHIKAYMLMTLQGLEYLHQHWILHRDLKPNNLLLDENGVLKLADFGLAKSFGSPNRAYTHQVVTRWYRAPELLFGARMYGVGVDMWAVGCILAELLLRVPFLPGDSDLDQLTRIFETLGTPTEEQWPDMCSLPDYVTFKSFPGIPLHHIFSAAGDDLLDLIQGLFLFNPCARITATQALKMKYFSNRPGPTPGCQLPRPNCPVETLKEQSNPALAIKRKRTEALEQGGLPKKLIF

One may read the inhibition as the change of the read-out against control, counted positive when it falls. `CNc1cc(Oc2cc(C(=O)Nc3cc(N4CCN(C)CC4)cc(C(F)(F)F)c3)ccc2C)ncn1`: the inhibition was -4.1% in test [1] and 11.5% in test [2].
As a reminder, the residual activity is the activity still measured, relative to the control. High values mean a small loss of activity, low ones a large loss of activity. Turning to `CCN1CCN(Cc2ccc(NC(=O)c3ccc(C)c(/C=C/c4cnc5[nH]ccc5c4OC)c3)cc2C(F)(F)F)CC1`, the inhibition is 13% in [3]; -6.6% in [4]; 12.3% in [5]; -8.6% in test [7]; 39% in [8]; 38.7% in [9]. For the same compound, the inhibition in test [10] is 20.3%; in test [11] it was 50%. Further, the residual activity in test [6] and in test [12] was 100% each time.
In the case of `CCN1CCN(Cc2ccc(NC(=O)c3ccc(C)c(Oc4ccnc5[nH]ccc45)c3)cc2C(F)(F)F)CC1`, the inhibition is 35.6% in [13], 3.3% in test [14] and -5.5% in test [15].
